From ChEMBL document CHEMBL3817814, “Development and Characterization of a Potent Free Fatty Acid Receptor 1 (FFA1) Fluorescent Tracer” (J Med Chem, 2016)

Assays:
[1] = biological target: T1, Free fatty acid receptor 1 (Homo sapiens, UniProt O14842); test: Agonist activity at eYFP-tagged FFA1 receptor (unknown origin) expressed in human Flp-In T-REX-293 cells measured for 90 secs by Fura-2 AM dye based calcium mobilization assay; assay type: functional, cell-based
Method in brief: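 Flp-In T-REx 293 cells with doxycycline-inducible FFA1-eYFP were plated 50,000/well and induced with 100 ng/ml doxycycline 24 h before assay. Cells were Fura-2 AM loaded 45 min, washed three times and kept 15 min in HBSS. […] Mean ± S.E.M., n=3.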

[2] = biological target: T1, Free fatty acid receptor 1; test: Binding affinity to N-terminal NLUC-tagged FFA1 receptor (unknown origin) expressed in human Flp-In T-REX-293 cell membrane coexpressing mGluR5 incubated for 1 hr by equilibrium BRET assay; assay type: cell membranes
Method in brief: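 Membranes from NLUC-FFA1 Flp-In T-REx 293 cells (induced 24 h, 100 ng/ml doxycycline) were used at 5 µg protein/well in 50 mM HEPES, 100 mM NaCl, 10 mM CaCl2, 10 mM MgCl2. Varying tracer concentrations, up to 100 nM, were incubated 1 h at 25 °C, with 10 µM unlabeled agonist defining non-specific binding. Nano-Glo (1:800 final) was added, then 460/545 nm emission read after 5 min. Kd came from saturation fits.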

[3] = biological target: T1, Free fatty acid receptor 1; test: Binding affinity to N-terminal NLUC-tagged FFA1 receptor (unknown origin) expressed in human Flp-In T-REX-293 cell membrane coexpressing mGluR5 preincubated for 5 mins followed by TUG-905 addition measured after 15 mins by kinetic BRET assay; assay type: cell membranes
Method in brief: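 Membranes (2.5 µg protein/well) were pre-incubated 5 min at 25 °C with Nano-Glo (1:800 final), and 460/545 nm emission was read every 20 s at 25 °C. After 60 s, tracer (100 nM final) was injected; 5 min later 10 µM unlabeled agonist was injected and reading continued 15 min. Non-specific signal from wells pre-dosed with unlabeled agonist was subtracted, giving koff and kon.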

[4] = biological target: T1, Free fatty acid receptor 1; test: Agonist activity at FFA1 receptor (unknown origin) expressed in human […] cells measured for 90 secs by Fura-2 AM dye based calcium mobilization assay relative to TUG-770; assay type: functional, cell-based
Method in brief: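 Untagged FFA1 constitutively expressed in N1-FFA1 cells, plated 15,000/well 24 h ahead. Cells loaded 45 min with Fura-2 AM, washed three times, then held 15 min in HBSS. Emission at 510 nm from 340/380 nm excitation was recorded before and for 90 s after compound addition. The peak 340/380 ratio gave concentration-response curves.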

[5] = biological target: T1, Free fatty acid receptor 1; test: Agonist activity at FFA1 receptor (unknown origin) expressed in human […] cells measured for 90 secs by Fura-2 AM dye based calcium mobilization assay; assay type: functional, cell-based
Method in brief: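 N1-FFA1 cells constitutively expressing untagged FFA1 were plated 24 h before the assay. They were loaded with Fura-2 AM for 45 min, washed three times, and held 15 min in HBSS. Fura-2 emission at 510 nm (340 or 380 nm excitation) was read before and for 90 s after compound addition. The peak 340/380 ratio gave concentration-response curves for potency.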

[6] = biological target: T1, Free fatty acid receptor 1; test: Agonist activity at human C-terminal eYFP-tagged FFA1 receptor expressed in HEK-293 cells assessed as beta-arrestin2 recruitment incubated for 5 mins by BRET assay relative to TUG-770; assay type: cell-based; conditions: HEK293
[7] = biological target: T1, Free fatty acid receptor 1; test: Agonist activity at human C-terminal eYFP-tagged FFA1 receptor expressed in HEK-293 cells assessed as beta-arrestin2 recruitment incubated for 5 mins by BRET assay; assay type: cell-based, HEK293
[8] = biological target: T1, Free fatty acid receptor 1; test: Displacement of 3-(2-Fluoro-4-((2'-methyl-4'-(2-(2-((7-nitrobenzo[c][1,2,5]-oxadiazol-4-yl)amino)ethoxy)ethoxy)-[1,1'-biphenyl]-3-yl)-methoxy)phenyl)propanoic acid from N-terminal NLUC-tagged FFA1 receptor (unknown origin) expressed in human Flp-In T-REX-293 cell membrane coexpressing mGluR5 incubated for 1 hr by equilibrium BRET assay; assay type: cell membranes

T1 sequence (O14842 whole entry): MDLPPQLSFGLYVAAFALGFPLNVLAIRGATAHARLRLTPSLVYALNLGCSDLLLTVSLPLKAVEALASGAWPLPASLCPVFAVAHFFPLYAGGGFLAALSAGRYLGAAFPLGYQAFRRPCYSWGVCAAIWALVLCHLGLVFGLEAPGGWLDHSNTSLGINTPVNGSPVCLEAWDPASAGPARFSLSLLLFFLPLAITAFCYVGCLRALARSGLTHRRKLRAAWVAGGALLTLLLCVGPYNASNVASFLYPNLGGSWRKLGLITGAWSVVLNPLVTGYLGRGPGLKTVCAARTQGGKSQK

| SMILES | Emax [6] [%] | EC50 [7] [nM] | Ki [8] [nM] | other results |
| --- | --- | --- | --- | --- |
| Cc1cc(OCCOCCNc2ccc([N+](=O)[O-])c3nonc23)ccc1-c1cccc(COc2ccc(CCC(=O)O)c(F)c2)c1 |  |  |  | EC50 [1]: 187 nM; Kd [2]: 7.4 nM; Kd [3]: 4 nM |
| CCCCCCCCCCCC(=O)O [DODECANOATE] | 130 | 7940 |  | Emax [4]: 116%; EC50 [5]: 759 nM; pKb [8]: 4.46 |
| Cc1cc(Oc2ncc(C(F)(F)F)cc2Cl)ccc1CC1SC(=O)NC1=O (stereo not drawn) | 95 | 55 | 69.2 |  |
| Cc1cc(OCCCS(C)(=O)=O)cc(C)c1-c1cccc(COc2ccc3c(c2)OC[C@H]3CC(=O)O)c1 | 89 |  |  | Emax [4]: 108% |
| O=C(O)CCc1ccc(C#Cc2cccc(OCCOCCNc3ccc([N+](=O)[O-])c4nonc34)c2)cc1F |  |  |  | EC50 [1]: > 1000 nM |

The next lines start with results.

| Emax [6] [%] | EC50 [7] [nM] | Ki [8] [nM] | SMILES | other results |
| --- | --- | --- | --- | --- |
| 90 |  | 13800 | O=C(O)CCc1ccc(OCc2ccccc2)cc1 [BENZYLOXYPHENYLPROPANOIC ACID] |  |
| 86 |  | 219 | O=C(O)CCc1ccc(NCc2cccc(Oc3ccccc3)c2)cc1 [GW9508] |  |
| 114 |  |  | Cc1ccccc1-c1cccc(CNc2ccc(CCC(=O)O)cc2)c1 |  |
| 100 | 67.6 | 631 | Cc1ccccc1C#Cc1ccc(CCC(=O)O)cc1 |  |
| 95 |  |  | N#CCc1ccccc1C#Cc1ccc(CCC(=O)O)cc1 |  |
